In data set [1] the target is T1, Peroxisome proliferator-activated receptor gamma (Homo sapiens, UniProt P37231).
T1 sequence (P37231 whole entry): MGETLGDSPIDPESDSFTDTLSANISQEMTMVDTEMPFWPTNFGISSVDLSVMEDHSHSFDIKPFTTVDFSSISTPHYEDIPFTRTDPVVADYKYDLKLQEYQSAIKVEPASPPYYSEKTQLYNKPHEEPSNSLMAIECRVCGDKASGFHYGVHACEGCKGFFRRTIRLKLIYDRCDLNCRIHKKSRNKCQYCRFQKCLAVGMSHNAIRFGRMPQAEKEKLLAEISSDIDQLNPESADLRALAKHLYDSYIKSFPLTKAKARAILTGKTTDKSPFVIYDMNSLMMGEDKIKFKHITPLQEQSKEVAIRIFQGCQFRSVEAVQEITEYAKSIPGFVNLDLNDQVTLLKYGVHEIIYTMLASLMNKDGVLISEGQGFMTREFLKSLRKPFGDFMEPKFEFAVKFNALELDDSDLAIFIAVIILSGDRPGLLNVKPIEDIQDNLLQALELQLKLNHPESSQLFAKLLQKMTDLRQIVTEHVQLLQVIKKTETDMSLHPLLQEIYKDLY
As to the kind of experiment: Binding affinity to PPARgamma LBD by fluorescence polarization based competitive binding assay. In general terms: In fluorescence polarisation assays a small probe gives low polarisation when free and higher when bound to something large.

In data set [2] the target is T1, Peroxisome proliferator-activated receptor gamma. Kind of data set: Displacement of pan-PPAR fluormone from PPARgamma LBD by TR-FRET based LanthaScreen assay. Background: TR-FRET usually uses a lanthanide donor and a delayed reading to cut background.
The target in data set [3] is T2, Peroxisome proliferator-activated receptor gamma (Homo sapiens) (UniProt P37231).
T2 sequence (whole entry): T1 sequence (P37231 whole entry)
Kind of data set: (§1) Agonist activity at PPARgamma LBD in human 293H DA cells after 16 hrs by TR-FRET activation reporter assay. The data set is classed as functional, cell-based. Summed up: (§2)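 GeneBLAzer PPARγ 293H DA cells plated at 30 000 cells/well, exposed to compound (0.1 to 10 000 nM; 0.1% DMSO final) for approximately 16 h. LiveBLAzer-FRET B/G substrate loaded for 2 h, then fluorescence read at 460 and 530 nm. […] EC50 from sigmoidal varying-slope fit. Triplicates, at least two independent experiments.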

For data set [4], the target named is T1, Peroxisome proliferator-activated receptor gamma. Described as §1. Type of data set: functional, cell-based. Summed up: as §2
For data set [5], the target named is T2, Peroxisome proliferator-activated receptor gamma (Homo sapiens). Kind of data set: Agonist activity at PPARgamma LBD in human 293H DA cells after 16 hrs by TR-FRET activation reporter assay relative to rosiglitazone. Type of data set: functional, cell-based. Summed up:
as §2

Data set [6] has as its target T3, Peroxisome proliferator-activated receptor delta (Homo sapiens, UniProt Q03181).
T3 sequence (Q03181 whole entry): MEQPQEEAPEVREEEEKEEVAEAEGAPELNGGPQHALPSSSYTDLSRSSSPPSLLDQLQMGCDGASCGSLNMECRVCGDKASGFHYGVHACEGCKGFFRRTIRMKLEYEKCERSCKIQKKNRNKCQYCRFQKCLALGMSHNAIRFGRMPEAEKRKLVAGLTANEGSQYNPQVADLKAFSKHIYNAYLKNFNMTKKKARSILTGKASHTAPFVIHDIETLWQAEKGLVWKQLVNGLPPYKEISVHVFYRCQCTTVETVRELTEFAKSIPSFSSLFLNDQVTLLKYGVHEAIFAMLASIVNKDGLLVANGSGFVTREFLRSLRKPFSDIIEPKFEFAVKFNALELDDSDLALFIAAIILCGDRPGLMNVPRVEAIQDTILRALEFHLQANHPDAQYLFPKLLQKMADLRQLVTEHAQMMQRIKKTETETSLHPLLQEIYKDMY
Kind of data set: Displacement of pan-PPAR fluormone from PPARdelta LBD by TR-FRET based LanthaScreen assay.

A short description of data set [7]: Octanol-water partition coefficient, log P of the compound. The data set is classed as physicochemical.
Data set [8] has as its target PPAR delta/gamma (Homo sapiens) (UniProt P37231+Q03181). Kind of data set: Selectivity ratio of EC50 for PPARdelta LBD to EC50 for PPARgamma LBD.
Data set [9] deals with T4, Peroxisome proliferator-activated receptor alpha (Homo sapiens) (UniProt Q07869).
T4 sequence (whole entry): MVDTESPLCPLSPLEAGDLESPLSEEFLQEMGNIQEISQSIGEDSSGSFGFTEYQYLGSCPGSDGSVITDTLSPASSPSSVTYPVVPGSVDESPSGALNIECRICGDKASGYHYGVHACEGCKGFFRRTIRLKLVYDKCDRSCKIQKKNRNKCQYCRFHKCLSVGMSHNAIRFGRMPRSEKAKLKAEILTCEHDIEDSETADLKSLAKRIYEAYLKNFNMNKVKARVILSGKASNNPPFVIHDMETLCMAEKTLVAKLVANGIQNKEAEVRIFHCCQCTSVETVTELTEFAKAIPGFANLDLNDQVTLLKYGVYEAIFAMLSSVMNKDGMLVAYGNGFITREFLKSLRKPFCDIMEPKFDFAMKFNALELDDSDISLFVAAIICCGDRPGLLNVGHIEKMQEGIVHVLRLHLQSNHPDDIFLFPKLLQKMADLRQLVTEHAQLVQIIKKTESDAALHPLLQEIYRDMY
Kind of data set: Displacement of pan-PPAR fluormone from PPARalpha LBD at >= 100 uM by TR-FRET based LanthaScreen assay.

Data set [10] deals with T5, Peroxisome proliferator-activated receptor alpha (Homo sapiens, UniProt Q07869).
T5 sequence (Q07869 whole entry): T4 sequence (whole entry)
As to the kind of experiment: Displacement of pan-PPAR fluormone from PPARalpha LBD by TR-FRET based LanthaScreen assay.

The target of data set [11] is T2, Peroxisome proliferator-activated receptor gamma (Homo sapiens). As to the kind of experiment: Binding affinity to PPARgamma LBD at >= 100 uM by fluorescence polarization based competitive binding assay.
Data set [12] has the same target. Kind of data set: Displacement of pan-PPAR fluormone from PPARgamma LBD at >= 100 uM by TR-FRET based LanthaScreen assay.
The species entered for data set [13] is Homo sapiens. Kind of data set: Selectivity ratio of EC50 for PPARalpha LBD to EC50 for PPARgamma LBD.

Molecules are shown by their SMILES. Active and inactive are the calls of the source. No cut-off for these calls is given here.

What is called EC50 is the concentration needed to bring the measured effect to its halfway point. By logP is commonly meant a log measure of how a compound divides between an organic and an aqueous phase. Lower therefore signals lower lipophilicity. In the case of `CCOC(=O)c1sc(N2C(=O)C(O)=C(C(=O)c3cccs3)C2c2ccc(C)o2)nc1C` (stereo unspecified), the EC50 in data set [1] came to 2400 nM; in [2], 2400 nM; in [4], 594 nM; in [6], 26000 nM. Further, in [3], the Activity entry was “Dose-dependent effect”. Also, the Emax in data set [5] stood at 77.5%. In [7], this compound came in with a logP of 2.39. Besides, in data set [8], the Ratio EC50 is 10.8. Further, in [9], the inhibition result was “inactive”.

Consider `O=C1NC(=S)NC(=O)C1=Cc1ccc(OCc2ccccc2)c(Cl)c1`, for which the EC50 was 325 nM in data set [1], 215 nM in data set [2], 467 nM in data set [4] and “Not Active” in data set [10]. Moreover, the Activity entry in data set [3] is “Dose-dependent effect”. The Emax in data set [5] was found to be 91.6%. This compound also yielded a lipophilicity (logP) in data set [7] of 3.11.

`Cc1cc(SCc2sc(-c3ccc(C(F)(F)F)c(F)c3)nc2C)ccc1OCC(=O)O`: the 50% effective concentration (EC50) in data set [10] (read-out: EC50) is 920 nM. In [7], the logP came out at 5.95. The inhibition entry in data set [11] and in [12] was “inactive” in each case.

In [7], `CC(C)(Sc1ccc(CCN(CCCCC2CCCCC2)C(=O)NC2CCCCC2)cc1)C(=O)O` [GW7647] displayed a logP of 8.02. The inhibition result in data set [11] and in data set [12] was “inactive” in each case.

Compound `CN(CCOc1ccc(C[C@H](Nc2ccccc2C(=O)c2ccccc2)C(=O)O)cc1)c1ccccn1` displayed a log partition coefficient (logP) in data set [7] of 5.23.

For `CN(CCOc1ccc(CC2SC(=O)NC2=O)cc1)c1ccccn1` (stereo unspecified) [ROSIGLITAZONE], the lipophilicity (logP) in data set [7] was 2.62. For the same compound, in [9], the inhibition entry is “inactive”.

With `O=C(Nn1cc([N+](=O)[O-])cn1)c1cccc(COc2ccc(Br)cc2)c1`, the EC50 is 5450 nM in data set [1]; 5450 nM in [2]; 682 nM in data set [4]; 11400 nM in data set [10] (read-out: EC50); 21000 nM in data set [6]. Also, the Activity entry in data set [3] was “Dose-dependent effect”. The same compound showed an Emax in data set [5] of 68.7%. The same compound registered a logP in data set [7] of 3.71. Besides, the values for the Ratio EC50 in data set [13] and in data set [8] were 2 and 4, respectively.

The record behind these values is ChEMBL document CHEMBL2062388, “Integrated virtual screening for the identification of novel and selective peroxisome proliferator-activated receptor (PPAR) scaffolds” (J Med Chem, 2012).
